The text below walks through data of ChEMBL document CHEMBL1681633, “Design, synthesis, and in vitro characterization of novel hybrid peptidomimetic inhibitors of STAT3 protein” (Bioorg Med Chem, 2011).

Activity calls are given as the source filed them. The rule behind the calls is not given here. Where only a bound is given, the exact number is not on record here.

The target of data set [1] is T1, Signal transducer and activator of transcription 3 (Mus musculus, UniProt P42227). The data set is described as follows: Displacement of 5-carboxyfluorescein-GpYLPQTV-NH2 from mouse recombinant His-tagged STAT3-SH2 domain expressed in Escherichia coli BL21 (DE3) by fluorescence polarization assay. The procedure, abridged:
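His-tagged protein expressed in BL21(DE3), Ni-column purified. STAT3 150 nM incubated with serial inhibitor concentrations 60 min at 30 °C in 50 mM NaCl, 10 mM HEPES, 1 mM EDTA, 0.1% NP-40; 15 min equilibration at room temperature; 10 nM final probe added, 30 min room temperature, then FP read.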
On the technique in general: Polarisation of emitted light reports the rotation of a fluorescent probe.

Data set [2] concerns the target T1, Signal transducer and activator of transcription 3. The data set is described as follows: Inhibition of STAT3 dimerization in mouse NIH3T3 cells expressing v-Src assessed as disruption of STAT3-STAT3: DNA complexation in nucleus after 30 mins by electrophoretic mobility shift assay. It counts as cell-based. Summed up:
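Nuclear extracts from NIH3T3/v-Src (constitutively active STAT3), equal total protein, pre-incubated 30 min at room temperature with increasing compound concentrations, then with radiolabelled hSIE probe; EMSA with densitometry quantification.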

The target of data set [3] is Signal transducer and activator of transcription 3 (Mus musculus) (UniProt P42227). The data set is described as follows: Inhibition of STAT3 dimerization in v-Src transformed mouse NIH3T3 cells assessed as suppression of STAT3-DNA binding activity in nucleus at 100 uM after 24 hrs by electrophoretic mobility shift assay. It counts as cell-based. Summed up:
(§1)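 NIH3T3/v-Src cells treated with 100 μM compound for 6 or 24 h; nuclear extracts then tested for STAT3 DNA binding in vitro with radiolabelled hSIE probe by EMSA.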
For orientation: In EMSA bound probe runs differently from free probe, usually more slowly.

The target is the same in data set [4]. The data set is described as follows: Inhibition of STAT3 dimerization in v-Src transformed mouse NIH3T3 cells assessed as suppression of STAT3-DNA binding activity in nucleus at 100 uM after 6 hrs by electrophoretic mobility shift assay. The class given is cell-based. The procedure, abridged:
as §1

Data set [5] in a line: Metabolic stability in human Caco2 cells at 10 uM at pH 7.4 after 90 mins by LC/MS analysis. The class given is ADME, cell-based. Particulars: Caco-2 cells, read-out: Stability. The procedure, abridged:
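Caco-2 monolayers grown on PET membrane inserts (1.0 µm pore) at 75,000 cells/cm² and used on day 25, fully polarized and differentiated. Compound at 10 μM final, non-gradient pH 7.4/7.4, 90 min. Samples analysed by narrow-window mass-extraction LC/QTof-MS for parent-compound peak areas. Percent recovered or transported calculated relative to the initial dosing concentration.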

The test system of data set [6] is Caco-2. The data set is described as follows: Apparent permeability across apical to basolateral side in human Caco2 cells at 10 uM at pH 7.4 after 90 mins by LC/MS analysis. It counts as ADME, cell-based. Particulars: caco-2, pH 7.4, […]. For orientation: Caco-2 monolayers are a common model of the intestinal barrier.
The target in data set [7] is T1, Signal transducer and activator of transcription 3. The data set is described as follows: Inhibition of mouse recombinant SH2 domain of His-tagged full-length STAT3 by surface plasmon resonance assay. Summed up: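 Purified STAT3 captured on a HisCap sensor chip by injecting 50 μg/ml protein; inhibitors at various concentrations in 1X PBS, 0.5% DMSO running buffer passed over chip; association and dissociation rate constants recorded, their ratio taken as KD.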

Data set [8] deals with T2, Signal transducer and activator of transcription 1 (Mus musculus, UniProt P42225).
T2 sequence (P42225 whole entry): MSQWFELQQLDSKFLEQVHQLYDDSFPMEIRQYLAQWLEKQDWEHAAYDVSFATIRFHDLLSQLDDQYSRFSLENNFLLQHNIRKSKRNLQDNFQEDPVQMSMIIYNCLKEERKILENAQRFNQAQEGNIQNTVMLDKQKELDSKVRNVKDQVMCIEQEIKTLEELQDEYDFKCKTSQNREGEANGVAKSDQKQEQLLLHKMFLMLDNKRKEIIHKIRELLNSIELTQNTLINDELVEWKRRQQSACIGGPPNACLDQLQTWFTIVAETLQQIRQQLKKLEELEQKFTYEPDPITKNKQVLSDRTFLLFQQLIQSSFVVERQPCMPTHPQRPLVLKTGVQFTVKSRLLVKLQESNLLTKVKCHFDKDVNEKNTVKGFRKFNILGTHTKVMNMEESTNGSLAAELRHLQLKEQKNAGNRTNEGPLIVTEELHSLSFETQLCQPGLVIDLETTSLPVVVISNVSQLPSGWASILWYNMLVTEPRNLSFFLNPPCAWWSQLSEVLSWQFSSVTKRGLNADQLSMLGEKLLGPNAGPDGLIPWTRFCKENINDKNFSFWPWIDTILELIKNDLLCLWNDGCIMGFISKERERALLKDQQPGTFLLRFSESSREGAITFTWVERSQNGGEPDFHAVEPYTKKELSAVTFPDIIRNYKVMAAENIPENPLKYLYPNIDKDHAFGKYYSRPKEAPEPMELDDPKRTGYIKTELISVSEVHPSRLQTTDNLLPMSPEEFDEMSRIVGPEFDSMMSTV
The data set is described as follows: Displacement of 5-carboxyfluorescein-GpYDKPHVL-NH2 from mouse recombinant His-tagged STAT1-SH2 domain expressed in Escherichia coli BL21 (DE3) by fluorescence polarization assay. Summed up:
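His-tagged protein expressed in BL21(DE3), Ni-column purified. STAT1 80 nM incubated with serial inhibitor concentrations 60 min at 30 °C in 50 mM NaCl, 10 mM HEPES, 1 mM EDTA, 0.1% NP-40; 15 min equilibration at room temperature; 10 nM final probe added, 30 min room temperature, then FP read.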

In data set [9] the test system is NIH3T3. Put plainly: Antiproliferative activity against mouse NIH/3T3 cells assessed as suppression of cell viability at 50 uM after 24 hrs by CyQuant cell viability assay. It counts as functional.
The test system of data set [10] is HL-60. The data set is described as follows: Antiproliferative activity against human HL60 cells assessed as suppression of cell viability after 24 hrs by CyQuant cell viability assay. It counts as functional, cell-based. Particulars: HL-60, 24 h. The procedure, abridged:
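Cells incubated 24 h with a range of inhibitor concentrations; HL-60 cells (no aberrant STAT3 signalling) run as control alongside DU145, Panc-1, NIH3T3/vSrc and breast cancer lines. Viability/growth read by CyQuant assay.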

For data set [11], the system named is PANC-1. The data set is described as follows: Antiproliferative activity against human PANC1 cells assessed as suppression of cell viability at 50 uM after 24 hrs by CyQuant cell viability assay. The class given is functional. The procedure, abridged: (§2)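 Cancer cells (human breast MDA-MB-231, pancreatic Panc-1, prostate DU-145) treated with a range of inhibitor concentrations, 30–50 μM, for 24 h. Growth and viability read by CyQuant cell proliferation/viability assay.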

Data set [12] concerns DU-145. The data set is described as follows: Antiproliferative activity against human DU145 cells assessed as suppression of cell viability at 50 uM after 24 hrs by CyQuant cell viability assay. It counts as functional. The procedure, abridged: as §2
Data set [13] has as its system MDA-MB-468 (human). Put plainly: Antiproliferative activity against human MDA-MB-468 cells assessed as suppression of cell viability at 50 uM after 24 hrs by CyQuant cell viability assay.

As usually defined, the Ki is a dissociation constant, usually derived from enzyme kinetics or from competition with a known ligand. As usually defined, the IC50 is the concentration that gives 50% inhibition. What is called Papp is a coefficient for how fast a substance crosses the barrier. As a reminder, the Kd is the free concentration of one partner at which half of the binding sites on the other are occupied at equilibrium, for simple one-to-one binding. For orientation: inhibition means the percentage by which the read-out fell short of the control.

Sequence of Signal transducer and activator of transcription 3 (Mus musculus) (P42227 whole entry): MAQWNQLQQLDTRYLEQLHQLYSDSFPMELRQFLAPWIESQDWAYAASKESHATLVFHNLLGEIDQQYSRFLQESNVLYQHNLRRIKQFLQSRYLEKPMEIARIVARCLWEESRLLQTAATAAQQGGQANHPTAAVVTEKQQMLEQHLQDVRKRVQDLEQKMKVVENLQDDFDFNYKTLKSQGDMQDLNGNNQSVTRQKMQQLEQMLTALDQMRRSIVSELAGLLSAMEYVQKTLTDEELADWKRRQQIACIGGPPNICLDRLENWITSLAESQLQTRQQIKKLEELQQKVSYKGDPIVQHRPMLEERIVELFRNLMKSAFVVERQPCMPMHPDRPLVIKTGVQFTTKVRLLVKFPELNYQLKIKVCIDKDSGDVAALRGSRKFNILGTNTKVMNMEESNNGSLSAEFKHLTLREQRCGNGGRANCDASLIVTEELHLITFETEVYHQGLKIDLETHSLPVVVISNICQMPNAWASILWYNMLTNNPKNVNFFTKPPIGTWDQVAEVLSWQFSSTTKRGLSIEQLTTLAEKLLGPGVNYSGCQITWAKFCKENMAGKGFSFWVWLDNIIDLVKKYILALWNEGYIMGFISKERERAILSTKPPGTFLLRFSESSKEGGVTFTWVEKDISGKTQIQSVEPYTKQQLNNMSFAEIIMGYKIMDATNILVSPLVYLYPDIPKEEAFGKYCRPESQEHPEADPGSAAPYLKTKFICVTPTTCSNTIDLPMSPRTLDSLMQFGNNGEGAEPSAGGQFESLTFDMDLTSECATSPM
T1 sequence (P42227 whole entry, the tested form may be a part): as the sequence (P42227 whole entry) above

Consider `COC(=O)c1ccc(-c2cc(NC(=O)[C@H](CC(C)C)NC(=O)[C@H](Cc3ccc(OP(=O)(O)O)cc3)NC(=O)c3ccc(C#N)cc3)cc(C(=O)NCc3ccccc3)c2)cc1`, for which, in [1], the Ki turned out to be 25 µM. In addition, in data set [2], the half-maximal inhibitory concentration (IC50) was found to be 112 µM.

On to `CC(C)C[C@H](NC(=O)[C@H](Cc1ccc(OP(=O)(O)O)cc1)NC(=O)c1ccc(C#N)cc1)C(=O)Nc1ccc(C(=O)NCc2ccccc2)c(-c2cccc(C(N)=O)c2)c1`, for which the inhibition constant (Ki) in data set [1] amounted to 15 µM. In data set [2], the IC50 amounted to 62 µM.

As for `CC(C)C[C@H](NC(=O)[C@H](Cc1ccc(OP(=O)(O)O)cc1)NC(=O)c1ccc(C#N)cc1)C(=O)Nc1cc(C(=O)NCc2ccccc2)cc(-c2ccc(C#N)cc2)c1`, in [1], the Ki worked out at 36 µM. The IC50 in data set [2] was determined as 60 µM.

`CC(C)C[C@H](NC(=O)[C@H](Cc1ccc(O)cc1)NC(=O)c1ccc(C#N)cc1)C(=O)Nc1ccc(C(=O)NCc2ccccc2)c(-c2ccc(C(N)=O)cc2)c1`: the outcome in data set [3] and in data set [4] was Active. For the same compound, the IC50 in data set [2] amounted to 103 µM. In [5], the remaining at […], 10 µM was 52%. Moreover, in data set [6], the Papp is above 0.5 ×10⁻⁶ cm/s. For the same compound, the Kd in [7] was 12 µM.

Consider `CC(C)C[C@H](NC(=O)[C@H](Cc1ccc(OP(=O)(O)O)cc1)NC(=O)c1ccc(C#N)cc1)C(=O)Nc1cc(C(=O)NCc2ccccc2)cc(-c2ccc(C(N)=O)cc2)c1`, for which the outcome in data set [3] was Active. Also, the inhibition in data set [4] turned out to be 50%. Also, the inhibition constant (Ki) in data set [8] stood at 16.5 µM; in data set [1], 9 µM. The IC50 in data set [2] was 5 µM. In addition, in data set [7], the Kd was 0.205 µM.

As for `CC(C)C[C@H](NC(=O)[C@H](Cc1ccc(O)cc1)NC(=O)c1ccc(C#N)cc1)C(=O)Nc1cc(C(=O)NCc2ccccc2)cc(-c2ccc(C(N)=O)cc2)c1`, the outcome in data set [3] and in data set [4] was inactive. The half-inhibitory concentration (IC50) in data set [2] was determined as 190 µM. Also, the remaining at […], 10 µM in [5] worked out at 36%. For the same compound, the apparent permeability (Papp) in data set [6] is given as above 0.5 ×10⁻⁶ cm/s. Further, the Kd in [7] amounted to 17 µM.

Consider `CC(C)C[C@H](NC(=O)[C@H](Cc1ccc(OP(=O)(O)O)cc1)NC(=O)c1ccc(C#N)cc1)C(=O)Nc1cc(C(=O)NCc2ccccc2)cc(-c2cccc(C(N)=O)c2)c1`, for which the inhibition constant Ki in data set [1] was 38 µM. For the same compound, the IC50 in data set [2] was found to be 188 µM.

Turning to `CC(C)C[C@H](NC(=O)[C@H](Cc1ccc(OP(=O)(O)O)cc1)NC(=O)c1ccc(C#N)cc1)C(=O)Nc1ccc(C(=O)NCc2ccccc2)c(-c2ccc(C#N)cc2)c1`, the Ki in data set [1] is 11 µM. Further, the IC50 in data set [2] turned out to be 33 µM.

As for `COC(=O)c1cccc(-c2cc(NC(=O)[C@H](CC(C)C)NC(=O)[C@H](Cc3ccc(OP(=O)(O)O)cc3)NC(=O)c3ccc(C#N)cc3)cc(C(=O)NCc3ccccc3)c2)c1`, the Ki in [1] is 23 µM. Moreover, in [2], the IC50 stood at 66 µM.

Consider `COC(=O)c1ccc(-c2cc(NC(=O)[C@H](CC(C)C)NC(=O)[C@H](Cc3ccc(OP(=O)(O)O)cc3)NC(=O)c3ccc(C#N)cc3)ccc2C(=O)NCc2ccccc2)cc1`, for which the Ki in data set [1] was found to be 26 µM. Further, the half-maximal inhibitory concentration (IC50) in [2] is above 200 µM.

For the compound `COC(=O)c1cccc(-c2cc(NC(=O)[C@H](CC(C)C)NC(=O)[C@H](Cc3ccc(OP(=O)(O)O)cc3)NC(=O)c3ccc(C#N)cc3)ccc2C(=O)NCc2ccccc2)c1`, in data set [1], the Ki is 10 µM. Moreover, in data set [2], the IC50 is 40 µM.

For `CC(C)C[C@H](NC(=O)[C@H](Cc1ccc(OP(=O)(O)O)cc1)NC(=O)c1ccc(C#N)cc1)C(=O)Nc1ccc(C(=O)NCc2ccccc2)c(-c2ccc(C(N)=O)cc2)c1`, the Activity in data set [9], in [11], in data set [12] and in data set [13] was 50% in each case. Also, the figures for the IC50 in data set [10] and in [2] were above 200 µM and 73.1 µM, respectively. Moreover, in data set [3], the outcome was Active. Also, the inhibition in data set [4] is above 80%. Besides, the inhibitory constant (Ki) in [8] was 6.3 µM; in [1], 5 µM. For the same compound, the Papp in data set [6] is on record as below 0.5 ×10⁻⁶ cm/s. In data set [7], the Kd was 0.9 µM.

With `CC(C)C[C@H](NC(=O)[C@H](Cc1ccc(OP(=O)(O)O)cc1)NC(=O)c1ccc(C#N)cc1)C(=O)Nc1ccc(C(=O)NCc2ccccc2)c(-c2cccc(C#N)c2)c1`, in data set [1], the inhibition constant (Ki) was found to be 13 µM. In data set [2], the half-maximal inhibitory concentration (IC50) was found to be 64 µM.

In the case of `CC(C)C[C@H](NC(=O)[C@H](Cc1ccc(OP(=O)(O)O)cc1)NC(=O)c1ccc(C#N)cc1)C(=O)Nc1cc(C(=O)NCc2ccccc2)cc(-c2cccc(C#N)c2)c1`, the inhibitory constant (Ki) in data set [1] is 18 µM. In [2], the IC50 is 92 µM.
